Measured values of several laboratories.
Lines come from different studies, so protocols differ.
CYP2D6: Cytochrome P450 2D6 (CYP2D6, Homo sapiens, UniProt P10635)

The viability of `CC(C)(C)c1nc(-c2cccc(NS(=O)(=O)c3c(F)cccc3F)c2F)c(-c2ccnc(N)n2)s1` is reported as 64.6% (WM 266-4; cell growth or viability, MTT; 1.6 µg, 48 h).
The AUC(0-inf) of `CC[C@@H]1CN(C(=O)NCC(F)(F)F)C[C@@H]1c1cnc2cnc3[nH]ccc3n12` is reported as 582 ng·h/mL (beagle dog, plasma; oral, 1 mg/kg, single dose).
The Vd of `C[C@@H]1CCC[C@H](n2cnc(-c3cc(Cl)ccc3-n3cc(Cl)nn3)cc2=O)c2cc(ccn2)-c2c(cnn2C(F)F)NC1=O` is reported as 1.4 L/kg (male rabbit, plasma; intravenous, 0.8 mg/kg).
`COCCc1ccc(OCC(O)CNC(C)C)cc1` (stereo not shown) gave a Cmax of 123 ng/mL (CYP2D6; human, plasma; oral, 100 mg, single dose, healthy volunteers).
`CC(C)(O)c1coc(S(=O)(=O)NC(=O)Nc2c3c(cc4c2CCC4)CCC3)c1` has a viability of 94.9% (J774.A1; cell growth or viability, MTT; 10 µM, 4 h).
`Cc1ccc(C(CS(=O)(=O)c2ccccc2)=NNc2nc(-c3ccc(OCCCCOc4ccc(-c5csc(NN=C(CS(=O)(=O)c6ccccc6)c6ccc(C)cc6)n5)cc4)cc3)cs2)cc1` gave a viability of 64.3% (WM 266-4; cell growth or viability, MTT; 1.6 µg, 48 h).
With `COc1cc2c3c(n(CCCN4CCOCC4)c(=O)c2cc1OC)-c1cc2c(cc1C3=O)OCO2` the half-life was 8 h (female beagle dog, plasma; intravenous, 10 mg/m², infusion).
`Cc1nc(-c2cnc(NC(C)C)n(C)c2=O)ccc1Oc1ccnc(-c2cnn(C)c2)c1` gave an AUC(0-t) of 19500 ng·h/mL (male beagle dog, plasma; oral, 10 mg/kg).
`Nc1nc(N)c2nc(C(=O)NCc3ccccc3)cnc2n1` gave an inhibition of 105% (CYP2D6; enzyme activity, inhibitor, luciferase; 10 µM).
`Cc1ccc(C(CS(=O)(=O)c2ccccc2)=NNc2nc(C)c(N=Nc3cccc(C)c3)s2)cc1` has a viability of 52.6% (WM 266-4; cell growth or viability, MTT; 1.6 µg, 48 h).
`COC(=O)C1CCN(C(=O)c2ccc(N(CCCO)Cc3cnc4nc(N)nc(N)c4n3)cc2)CC1` has an inhibition of -27.1% (CYP2D6; enzyme activity, inhibitor, luciferase; 10 µM).
With `NC(=S)NN=C(CS(=O)(=O)c1ccccc1)c1ccc(F)cc1` the viability was 48.6% (WM 266-4; cell growth or viability, MTT; 1.6 µg, 48 h).
`C#C[C@]1(CO)O[C@@H](n2cnc3c(N)nc(F)nc32)C[C@@H]1O` has a CC50 of greater than 50 µg/mL (Ca-Ski; cell growth or viability, MTT; 24 h).
